The source of these data is ChEMBL document CHEMBL2150892, “Neuroprotective Tri- and Tetracyclic BChE Inhibitors Releasing Reversible Inhibitors upon Carbamate Transfer” (ACS Med Chem Lett, 2012).

A short description of test [1]: Selectivity ratio of IC50 for Electric eel AChE to IC50 for equine serum BChE. The method, boiled down:
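Selectivity ratio calculated as IC50(AChE)/IC50(BChE). AChE was from electric eel and BChE from equine serum. Each IC50 is a mean of at least three independent determinations.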

Test [2] deals with T1, Cholinesterase (Equus caballus, UniProt P81908). In words: Inhibition of equine serum BChE using acetylthiocholine as substrate after 2 mins. The method, boiled down:
(§1)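 Enzyme sources were electric eel AChE and equine serum BChE. Values are means of at least three independent determinations.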

Test [3] deals with HT-22. Briefly: Neuroprotective activity against glutamate-induced oxidative stress in mouse HT22 cells assessed as reduction of intracellular ROS formation at 10 uM after 24 hrs by MTT assay. Type of test: functional, cell-based. The procedure, abridged: (§2)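 Murine hippocampal HT-22 cells, which lack ionotropic glutamate receptors, were challenged with extracellular glutamate to cause oxidative (oxytotic) cell death. Compounds were tested at 10 μM and 5 μM against this glutamate-induced toxicity.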
In general terms: Tetrazolium dyes change colour on reduction, which living cells bring about.

Test [4] can be described thus: Antioxidant activity assessed as trolox equivalents of peroxyl radical scavenging activity by ORAC assay. Type of test: functional. The procedure, abridged: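 ORAC assay: measures how well each compound protects fluorescein from destruction by peroxyl radicals. Capacity is expressed as trolox equivalents, with trolox as the reference.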
In test [5] the target is T2, Acetylcholinesterase (Electrophorus electricus, UniProt O42275). Briefly: Inhibition of Electric eel AChE using acetylthiocholine as substrate after 2 mins. The method, boiled down: as §1
T2 sequence (O42275 whole entry): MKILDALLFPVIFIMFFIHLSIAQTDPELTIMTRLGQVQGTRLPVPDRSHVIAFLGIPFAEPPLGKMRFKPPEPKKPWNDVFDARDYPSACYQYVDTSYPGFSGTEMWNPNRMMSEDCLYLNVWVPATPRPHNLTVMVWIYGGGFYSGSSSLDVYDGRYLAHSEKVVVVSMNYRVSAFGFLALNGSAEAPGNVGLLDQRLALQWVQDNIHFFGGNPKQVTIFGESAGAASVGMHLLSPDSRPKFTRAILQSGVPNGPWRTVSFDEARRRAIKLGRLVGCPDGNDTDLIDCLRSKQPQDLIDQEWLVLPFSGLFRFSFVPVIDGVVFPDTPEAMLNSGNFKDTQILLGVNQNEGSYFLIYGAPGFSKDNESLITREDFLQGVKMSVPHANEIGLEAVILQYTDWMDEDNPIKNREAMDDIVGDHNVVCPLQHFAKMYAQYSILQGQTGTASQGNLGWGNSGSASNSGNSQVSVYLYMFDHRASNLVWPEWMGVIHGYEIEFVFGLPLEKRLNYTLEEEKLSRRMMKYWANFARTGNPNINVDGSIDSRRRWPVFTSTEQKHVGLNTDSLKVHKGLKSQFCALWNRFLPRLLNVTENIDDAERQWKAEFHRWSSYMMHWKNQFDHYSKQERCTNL
Test [6] relates to HT-22. Briefly: Neuroprotective activity against glutamate-induced oxidative stress in mouse HT22 cells assessed as reduction of intracellular ROS formation at 5 uM after 24 hrs by MTT assay. Type of test: functional, cell-based. The method, boiled down: as §2
Test [7] addresses Acetylcholinesterase (Electrophorus electricus) (UniProt O42275). Briefly: Time dependent inhibition of Electric eel AChE assessed as stability constants of inhibitor-enzyme complex using acetylthiocholine as substrate at 10 to 50 nM after 60 mins.
Test [8] has the same target. In words: Inhibition of Electric eel AChE using acetylthiocholine as substrate at 100 uM after 2 mins. The method, boiled down:
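Enzyme sources were electric eel AChE and equine serum BChE. Values are means of at least three independent determinations. Single-point entries are % inhibition at 100 μM.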

For test [9], the target named is T1, Cholinesterase. In words: Time dependent inhibition of equine serum BChE assessed as stability constants of inhibitor-enzyme complex using acetylthiocholine as substrate after 60 mins.
The target in test [10] is T2, Acetylcholinesterase. In words: Time dependent inhibition of Electric eel AChE assessed as stability constants of inhibitor-enzyme complex using acetylthiocholine as substrate after 60 mins.

The source made the active and inactive calls. The calls are words filed in the database; no cut-off is given here.

T1 sequence (P81908 whole entry): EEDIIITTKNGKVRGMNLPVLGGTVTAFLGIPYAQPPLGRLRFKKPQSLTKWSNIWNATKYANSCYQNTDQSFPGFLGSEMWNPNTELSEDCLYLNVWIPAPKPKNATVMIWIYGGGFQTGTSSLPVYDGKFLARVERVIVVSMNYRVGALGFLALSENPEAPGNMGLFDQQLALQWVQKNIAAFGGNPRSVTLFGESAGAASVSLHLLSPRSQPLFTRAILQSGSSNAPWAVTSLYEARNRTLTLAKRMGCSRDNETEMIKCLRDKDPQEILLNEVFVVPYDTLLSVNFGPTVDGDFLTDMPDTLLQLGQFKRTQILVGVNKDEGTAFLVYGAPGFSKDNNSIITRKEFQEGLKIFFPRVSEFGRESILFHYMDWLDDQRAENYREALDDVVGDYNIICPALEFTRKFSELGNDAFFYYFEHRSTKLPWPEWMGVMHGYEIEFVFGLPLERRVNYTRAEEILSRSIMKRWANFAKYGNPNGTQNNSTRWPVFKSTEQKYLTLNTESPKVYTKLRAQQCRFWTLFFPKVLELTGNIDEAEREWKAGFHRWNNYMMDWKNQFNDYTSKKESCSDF
Chain of Acetylcholinesterase (Electrophorus electricus) (O42275 24-633 limits assumed): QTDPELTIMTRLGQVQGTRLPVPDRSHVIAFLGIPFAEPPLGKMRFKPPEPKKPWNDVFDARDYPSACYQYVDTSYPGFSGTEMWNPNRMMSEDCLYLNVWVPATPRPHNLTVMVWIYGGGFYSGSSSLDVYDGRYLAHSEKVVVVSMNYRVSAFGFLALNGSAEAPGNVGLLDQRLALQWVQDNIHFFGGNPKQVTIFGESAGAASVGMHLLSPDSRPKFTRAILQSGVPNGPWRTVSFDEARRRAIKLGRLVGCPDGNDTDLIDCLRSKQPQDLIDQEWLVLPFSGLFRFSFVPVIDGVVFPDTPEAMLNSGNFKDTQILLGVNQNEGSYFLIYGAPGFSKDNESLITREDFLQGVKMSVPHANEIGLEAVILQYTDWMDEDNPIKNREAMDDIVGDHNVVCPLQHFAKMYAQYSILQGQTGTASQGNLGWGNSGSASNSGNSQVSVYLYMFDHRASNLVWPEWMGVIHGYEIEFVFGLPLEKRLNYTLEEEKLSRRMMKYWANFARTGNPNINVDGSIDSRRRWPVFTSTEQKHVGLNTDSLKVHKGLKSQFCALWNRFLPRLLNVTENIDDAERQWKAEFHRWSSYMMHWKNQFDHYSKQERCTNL

With `CN1c2ccccc2CN2CCCc3ccccc3C21` (configuration not stated), in test [1], the Ratio IC50 is greater than 8.4. The IC50 at Cholinesterase [2] (read-out: IC50) turned out to be 23.7 µM.
For `Cc1ccccc1NC(=O)Oc1ccc2c(c1)CN1CCc3ccccc3C1N2C` (configuration not stated), in [1], the Ratio IC50 is greater than 1350. The IC50 on Cholinesterase [2] (read-out: IC50) was 0.144 µM.
As for `CC(C)c1ccc(NC(=O)Oc2ccc3c(c2)CN2CCCC2N3C)cc1` (configuration not stated), the Ratio IC50 in test [1] was greater than 66.6. Besides, the IC50 at Cholinesterase [2] (read-out: IC50) worked out at 3 µM.
`CN1c2ccc(O)cc2CN2CCCC21` (configuration not stated): in test [1], the Ratio IC50 was found to be 0.75. Further, the outcome in the test with HT-22 [3] and in the test on HT-22 [6] was Active. For the same compound, in test [4], the Ratio amounted to 3.43. The figures for the IC50 on Cholinesterase [2] (read-out: IC50), on Acetylcholinesterase [5] (read-out: IC50) and at Acetylcholinesterase [5] (read-out: pIC50 (converted)) were 41 µM, 30.6 µM and 30.2 µM, respectively.
`COc1ccc2c(c1)CN1CCCc3ccccc3C1N2C` (configuration not stated): the Ratio IC50 in test [1] was greater than 6.7. Also, the Ratio in test [4] came out at 1.2. In addition, on Cholinesterase [2] (read-out: IC50), the IC50 amounted to 29.7 µM.
`CN1c2ccccc2CN2CCCC21` (configuration not stated): the Ratio IC50 in [1] was 3.4. The values for the IC50 on Cholinesterase [2] (read-out: IC50) and at Acetylcholinesterase [5] (read-out: IC50) were 38.9 µM and 131 µM, respectively.
Take `CCCCCCCNC(=O)Oc1ccc2c(c1)CN1CCc3ccccc3C1N2C` (configuration not stated): the Ratio IC50 in test [1] is greater than 15000. The inhibition result in [7] and in test [8] was “inactive” each time. The result in the test with HT-22 [3] was Active. Also, the Ratio in test [4] stood at 0.3. For the same compound, at Cholinesterase [9], the Ki is 0.0127 µM. Further, the IC50 on Cholinesterase [2] (read-out: IC50) is 0.06 µM.
As to `COc1cccc(NC(=O)Oc2ccc3c(c2)CN2CCc4ccccc4C2N3C)c1` (configuration not stated), the Ratio IC50 in [1] was greater than 900. In addition, the IC50 on Cholinesterase [2] (read-out: IC50) was 0.218 µM.
The matching figures for `CC(C)c1ccc(NC(=O)Oc2ccc3c(c2)CN2CCc4ccccc4C2N3C)cc1` (configuration not stated): greater than 1500 and 0.131 µM.
Take `COc1ccc2c(c1)CN1CCc3ccccc3C1N2C` (configuration not stated): the Ratio IC50 in test [1] is 4.2. In addition, the Ratio in test [4] is 0.51. Besides, the IC50 at Cholinesterase [2] (read-out: IC50) was determined as 55.6 µM; on Acetylcholinesterase [5] (read-out: IC50), 232 µM. For the same compound, in the test on HT-22 [6], the outcome was inactive.
In the case of `CN1c2ccccc2CN2CCc3ccccc3C21` (configuration not stated), the Ratio IC50 in test [1] is 3.3. In addition, the result with HT-22 [3] was inactive. The Ratio in test [4] stood at 0.92. Besides, the IC50 on Cholinesterase [2] (read-out: IC50) came out at 44 µM; on Acetylcholinesterase [5] (read-out: IC50), 145 µM.
Consider `CCCCCCCNC(=O)Oc1ccc2c(c1)CN1CCCC1N2C` (configuration not stated), for which the Ratio IC50 in [1] is 16.6. For the same compound, the result in the test with HT-22 [3] and in the test on HT-22 [6] was Active. The Ratio in [4] turned out to be 1.03. Besides, the IC50 on Cholinesterase [2] (read-out: IC50) is 1.95 µM; on Acetylcholinesterase [5] (read-out: IC50), 32.3 µM.
For the compound `CCCCCCCNC(=O)Oc1ccc2c(c1)CN1CCCc3ccccc3C1N2C` (configuration not stated), in [1], the Ratio IC50 was greater than 4000. Also, the outcome in the test on HT-22 [3] was Active. In addition, the Ratio in test [4] is 0.86. For the same compound, the IC50 on Cholinesterase [2] (read-out: IC50) is 0.046 µM.
For the compound `Cc1ccccc1NC(=O)Oc1ccc2c(c1)CN1CCCC1N2C` (configuration not stated), in [1], the Ratio IC50 is 16.1. The IC50 on Cholinesterase [2] (read-out: IC50) stood at 4.11 µM; on Acetylcholinesterase [5] (read-out: IC50) it was 66.3 µM.
In the case of `CN1c2ccc(O)cc2CN2CCc3ccccc3C21` (configuration not stated), the Ratio IC50 in [1] was 2.5. Besides, the outcome in the test on HT-22 [3] and in the test on HT-22 [6] was Active. For the same compound, in [4], the Ratio turned out to be 2.87. Further, the results for the IC50 on Cholinesterase [2] (read-out: IC50) and at Acetylcholinesterase [5] (read-out: IC50) were 44.3 µM and 110 µM, respectively.
As for `CN1c2ccc(O)cc2CN2CCCc3ccccc3C21` (configuration not stated), in test [1], the Ratio IC50 turned out to be 5.2. Besides, the outcome in the test on HT-22 [3] and in the test on HT-22 [6] was Active. Besides, the Ratio in test [4] was determined as 2.48. For the same compound, the figures for the IC50 on Cholinesterase [2] (read-out: IC50) and on Acetylcholinesterase [5] (read-out: IC50) were 7.3 µM and 37.8 µM, respectively.
Take `COc1cccc(NC(=O)Oc2ccc3c(c2)CN2CCCC2N3C)c1` (configuration not stated): the Ratio IC50 in test [1] is 5.3. In addition, the values for the IC50 on Cholinesterase [2] (read-out: IC50) and on Acetylcholinesterase [5] (read-out: IC50) were 7.52 µM and 40.2 µM, respectively.
For `CCN(C)C(=O)Oc1ccc2c(c1)CN1CCc3ccccc3C1N2C` (configuration not stated), in [1], the Ratio IC50 is 54.2. Also, the result with HT-22 [3] was inactive. In test [4], the Ratio came out at 0.65. Besides, the results for the Ki at Cholinesterase [9] and on Acetylcholinesterase [10] were 0.275 µM and 1.12 µM, respectively. Moreover, the IC50 on Cholinesterase [2] (read-out: IC50) was 0.45 µM; on Cholinesterase [2] (read-out: pIC50 (converted)), 24.5 µM; at Acetylcholinesterase [5] (read-out: IC50) it was 24.4 µM; at Acetylcholinesterase [5] (read-out: pIC50 (converted)) it was 234 µM.
